# Rev-RRE block: HIV Rev-RRE protein-RNA interaction inhibition; P05866; Rev peptide-RRE RNA binding, FRET; inhibition, % at 8 µM; hit rate 0.79% among 97,000;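 active = inhibition above the screen-wide mean plus 3 SD, cut at about 35% in these data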;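 note: 0% = median DMSO wells and 100% = median Neomycin B control wells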
#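 System: Cy5-labelled duplex RRE RNA binding fluorescein-labelled HIV Rev peptide; Signal: fluorescein-to-Cy5 FRET, 480 nm excitation; Also added: labelled Rev peptide; Compound: one concentration, 8 µM nominal; Buffer or medium: HEPES pH 7.5 salt buffer with EDTA; Read-out: % inhibition of FRET ratio versus controls; Schedule: 5 min preincubation and 15 min binding, 25 °C.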
# DAT uptake mod: changed human dopamine transporter uptake under cocaine IC80. Q01959. LLC-PK1 hDAT cells, [14C]-dopamine uptake with cocaine IC80; actives deviate in either direction. B-score at 10 µM. hit rate 1.3% among 110,000;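 active = Z score or B-score, a plate-position-corrected score, falls beyond the plate's 99.7% confidence bounds, in either direction; inactive = both scores lie inside the 99.7% bounds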;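 note: scored against the spread of the other compound wells on the same plate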
# PLK1 kinase inh: PLK1 (human) kinase inhibition; P53350; recombinant PLK1 kinase, TR-FRET peptide phosphorylation; inhibition, % at 10 µM; hit rate 0.53% among 97,000; AID 619;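 active = inhibition of 50% or more in the single-concentration screen; inactive = inhibition below 50%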;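 note: 0% = DMSO max control and 100% = H-89 dihydrochloride min control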
# FAK blocker: inhibitors of human focal adhesion kinase; biochemical FAK kinase activity assay; inhibition, %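 (tested at 7 µM)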; hit rate 0.84% among 97,000; AID 727;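 note: 0% = DMSO and 100% = reference compound high control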
# PLK1 PBD inh: blocks phosphopeptide binding to human Plk1 polo box domain; P53350; Plk1 PBD phosphopeptide binding, fluorescence polarization; inhibition, %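 (tested at about 20 µM)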; hit rate 0.13% among 97,000; AID 693; in the data active = inhibition above about 34%, passing the limit was not always enough
# EphB4 antag: EphB4-ephrin-B2 interaction antagonism; AID 720; EphB4 LBD / TNYL-RAW-Alexa532 peptide, fluorescence polarization; hit rate 0.15% among 97,000; inhibition, % at 7 µM;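 active = inhibition above the screen-wide mean inhibition plus 3 SD, cut at about 15% in these data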;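 note: 0% = DMSO wells and 100% = excess unlabeled TNYL-RAW peptide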
# Target sequence (P54760 whole entry, looked up, the tested form may be a part): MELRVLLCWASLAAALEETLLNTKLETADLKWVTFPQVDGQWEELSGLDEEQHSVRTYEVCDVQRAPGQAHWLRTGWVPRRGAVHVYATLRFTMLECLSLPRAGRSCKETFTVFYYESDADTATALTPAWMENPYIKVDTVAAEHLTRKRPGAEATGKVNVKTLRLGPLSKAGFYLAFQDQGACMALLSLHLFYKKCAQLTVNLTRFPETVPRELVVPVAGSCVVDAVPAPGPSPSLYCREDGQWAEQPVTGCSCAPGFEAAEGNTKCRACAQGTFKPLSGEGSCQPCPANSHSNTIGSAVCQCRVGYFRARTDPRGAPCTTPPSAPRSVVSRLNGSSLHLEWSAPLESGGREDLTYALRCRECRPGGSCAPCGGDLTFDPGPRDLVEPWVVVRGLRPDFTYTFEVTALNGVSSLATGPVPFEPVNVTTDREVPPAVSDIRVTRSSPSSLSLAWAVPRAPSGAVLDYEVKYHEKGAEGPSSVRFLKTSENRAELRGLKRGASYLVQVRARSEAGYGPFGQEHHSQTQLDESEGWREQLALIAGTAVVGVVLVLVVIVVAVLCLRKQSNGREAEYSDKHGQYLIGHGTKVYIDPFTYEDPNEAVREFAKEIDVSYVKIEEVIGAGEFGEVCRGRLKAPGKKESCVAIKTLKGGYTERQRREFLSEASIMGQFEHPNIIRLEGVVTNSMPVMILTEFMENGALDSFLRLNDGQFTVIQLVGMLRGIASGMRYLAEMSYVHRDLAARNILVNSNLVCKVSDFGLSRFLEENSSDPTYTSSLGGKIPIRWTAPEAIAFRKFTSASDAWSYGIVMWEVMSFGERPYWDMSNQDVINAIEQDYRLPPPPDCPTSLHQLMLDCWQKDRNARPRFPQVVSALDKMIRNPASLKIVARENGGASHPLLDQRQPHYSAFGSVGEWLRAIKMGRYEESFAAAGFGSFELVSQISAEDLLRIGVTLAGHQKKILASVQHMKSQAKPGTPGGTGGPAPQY
# PLK1 confirm: confirmation of human PLK1 kinase inhibitors | shares compounds with PLK1 kinase inh | AID 744 | recombinant PLK1 kinase, TR-FRET peptide phosphorylation | inhibition, % at 10 µM | hit rate 20% among 210;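 active = inhibition at or above 50% in each of two repeat confirmation tests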;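 note: 0% = DMSO max control and 100% = H-89 kinase-blocked min control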
# TR-FRET interf: interferes with the Plk1 assay readout, not true inhibition. shares compounds with PLK1 kinase inh. Plk1 TR-FRET assay interference, compound added post-reaction. inhibition (interference), % at 10 µM. 210 tested, under 10 active;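 active = both duplicate runs show 50% or greater inhibition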;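 note: 0% = DMSO max control and 100% = H-89 min control inhibited reaction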
# PBD redox DR: generates H2O2 by redox cycling, flagging false Plk1 PBD hits; shares compounds with PLK1 PBD inh; redox cycling H2O2 generation, DTT, counter-screen; EC50, µM; 120 tested, under 10 active; AID 876; call rule not given here
# FAK inh conf: confirmation of human focal adhesion kinase (FAK) inhibitors; inhibition, % at 7 µM; hit rate 28% among 750; shares compounds with FAK blocker; FAK kinase biochemical inhibition assay; AID 794
# An asterisk follows results filed as active; x = no result shown. This is a sample that favours compounds with a hit; in the whole collection about 3.2% have one here. Cut-off read from the data, not from the text of the source, unless noted: active = inhibition above about 19%; inactive = the rest.
SMILES,Rev-RRE block,DAT uptake mod,PLK1 kinase inh,FAK blocker,PLK1 PBD inh,EphB4 antag,FAK inh conf,others
CCCCn1c(NC(=O)c2ccco2)c(C(=O)OCC)c2nc3ccccc3nc21,30,0.43,0,27*,-11,8,0,
CC(=O)OC[C@]12CCC(C)=C[C@H]1O[C@@H]1[C@H](O)[C@@H](OC(C)=O)[C@@]2(C)[C@]12CO2,x,0.51,x,x,x,x,x,
CCN1C[C@@]2(COC)C3[C@@H](OC)[C@H]4[C@@H]1[C@@]3(C1C[C@H]3[C@H](OC(C)=O)C1[C@]4(OC(C)=O)C[C@H]3OC)[C@@H](OC)C[C@H]2OC(C)=O (some centres not stated),x,-0.1,x,x,x,x,x,
CCOC(=O)c1c(N)n(Cc2ccco2)c2nc3ccccc3nc12,18,1.9,-17,3,3,4,x,
C[C@H]1CCCC(=O)CCC/C=C/c2cc(O)cc(O)c2C(=O)O1,10,-0.057,-20,35*,3,-1,31*,
CN(C)C(=O)Oc1ccc(-c2nnco2)cc1,4,-0.81,78*,-5,-8,3,x,PLK1 confirm=-11;TR-FRET interf=-58
COc1ccc(OCC(=O)Nc2ccc(Cl)cc2C(=O)c2ccccc2)cc1,10,x,-3,25*,-15,-3,-1,
O=C(NCC(c1cccnc1)N1CCN(c2ccc(F)cc2)CC1)Oc1ccccc1 (configuration not stated),8,0.91,-5,0,-11,4,x,
CN(CC#CCN1CCCC1)C(=O)c1cccc(Cl)c1,x,0.18,x,x,x,x,x,
Cc1ccc(-c2nc3ccccc3c(=O)n2-c2cc(C)ccn2)cc1,4,0.013,-10,-2,7,4,x,
CCCCOCCCn1c(N)c(C(=O)OCCOC)c2nc3ccccc3nc21,1,1.2*,-5,-1,-2,-11,x,
Cc1ccc(-n2c(O)c(C=NCCN3CCOCC3)c(=O)[nH]c2=O)cc1,6,-1.3,-34,0,44*,-5,x,PBD redox DR=>50
